Data taken from ChEMBL document CHEMBL1649299, “Eradication of intracellular Salmonella enterica serovar Typhimurium with a small-molecule, host cell-directed agent” (Antimicrob Agents Chemother, 2009).
Activity calls are given as the source filed them.

Assays:
Salmonella typhimurium [1] = test: Antimicrobial activity against Salmonella enterica serovar Typhimurium ATCC 14028 infected in mouse RAW264.7 cells transfected with shRNA assessed as reduction of Atg7 expression at 1 uM after 2 hrs by immunoblotting relative to control; format: functional, Salmonella enterica subsp. enterica serovar Typhimurium; design: scale not given: the % may be the effect or the level left
Procedure, shortened: (§1)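 Beclin-1 or Atg7 shRNA plasmids, with GFP shRNA as control, were nucleofected into RAW264.7 cells (2 × 10^6 cells, 2 μg DNA). Stable clones were selected with 2 μg/ml puromycin and kept in 1 μg/ml. Knockdown was measured by immunoblotting.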

Salmonella typhimurium [2] = test: Antimicrobial activity against Salmonella enterica serovar Typhimurium ATCC 14028 infected in mouse RAW264.7 cells transfected with HA-tagged CA-Akt1 assessed as inhibition of intracellular bacterial survival at 1 uM after 8 hrs; format: functional, organism-based; conditions: Salmonella enterica subsp. enterica serovar Typhimurium
Procedure, shortened: (§2)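 Macrophages were seeded at 5.0 × 10^5 cells/well for 12–16 h; THP-1 cells were first differentiated with 20 nM TPA for 48 h. Bacteria were subcultured 3 h in LB and added at MOI 25 for 30 min. Cells then received 100 μg/ml gentamicin for 1 h and were washed. Treatment was in medium with 10% FBS and 10 μg/ml gentamicin. Survivors were released with 0.1% Triton X-100 and counted as CFU on LB agar after 16 h at 37°C.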

RAW264.7 [3] = test: Cytotoxicity against mouse RAW264.7 cells assessed as cell viability at 1 uM after 24 hrs by MTT assay; format: cell-based; conditions: raw264.7, 24 h
Salmonella typhimurium [4] = test: Antimicrobial activity against Salmonella enterica serovar Typhimurium ATCC 14028 infected in BALB/c mouse assessed as reduction of spleen bacterial load at 2.5 mg/kg, administered intragastrically after 24 hrs of post infection qd for 4 days measured on day 5 relative to control; format: functional, Salmonella enterica subsp. enterica serovar Typhimurium; design: scale not given: the % may be the effect or the level left; conditions: route intragastric
Procedure, shortened: (§3)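 Female BALB/c mice, 8–10 weeks old, were infected by intragastric gavage with an overnight culture at 10^5 organisms in 0.1 ml PBS (50% lethal dose). Starting 24 h post-infection, drug in 0.5% methylcellulose–0.1% Tween 80 in water was given by gavage once daily for 4 days at 1, 2.5 or 5 mg/kg, 7–9 mice per group. On day 5 post-infection, liver and spleen were homogenized in 10 ml cold PBS and plated on LB agar to count CFU.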

Salmonella typhimurium [5] = test: Antimicrobial activity against Salmonella enterica serovar Typhimurium ATCC 14028 infected in mouse RAW264.7 cells assessed as inhibition of intracellular bacterial growth at 1 uM after 8 hrs; format: functional, Salmonella enterica subsp. enterica serovar Typhimurium; design: scale not given: the % may be the effect or the level left
Procedure, shortened: (§4)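 RAW264.7 cells were seeded at 5.0 × 10^5 cells/well for 12–16 h. Log-phase bacteria (1:33 subculture, 3 h in LB, 37°C) were added at MOI 25 for 30 min. Extracellular bacteria were killed with 100 μg/ml gentamicin for 1 h, then washed off. Cells were treated in medium with 10% FBS and 10 μg/ml gentamicin (DMSO 0.1% final) and lysed with 0.1% Triton X-100. CFU were counted on LB agar after 16 h at 37°C.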

RAW264.7 [6] = test: Induction of autophagy in mouse RAW264.7 cells assessed as LC3-positive puncta with diameter greater than 1 uM in cytoplasm at 1 uM by immunofluorescence microscopic analysis; format: functional, cell-based
Procedure, shortened: (§5)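 RAW264.7 cells were fixed in 4% formaldehyde for 20 min at 25°C, permeabilized with 0.5% Triton X-100, and blocked overnight in 3% BSA. Staining used primary antibody (anti-LC3 for autophagosomes) for 1 h, then fluorescent secondary antibody for 1 h, with DAPI for nuclei. Slides were read by wide-field or confocal microscopy. For colocalization, only bacteria in direct contact with autophagosomes in 3-D confocal images were scored. Giant puncta were defined as ≥1 μm.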

[7] = target: RAC-alpha serine/threonine-protein kinase (Mus musculus) (UniProt P31750); test: Inhibition of Akt phosphorylation in mouse RAW264.7 cells infected with Salmonella enterica serovar Typhimurium ATCC 14028 assessed as decrease of phosphorylated GSK3-beta level at 1 uM after 8 hrs by Western blotting; format: cell-based
Chain of RAC-alpha serine/threonine-protein kinase (Mus musculus) (P31750 whole entry): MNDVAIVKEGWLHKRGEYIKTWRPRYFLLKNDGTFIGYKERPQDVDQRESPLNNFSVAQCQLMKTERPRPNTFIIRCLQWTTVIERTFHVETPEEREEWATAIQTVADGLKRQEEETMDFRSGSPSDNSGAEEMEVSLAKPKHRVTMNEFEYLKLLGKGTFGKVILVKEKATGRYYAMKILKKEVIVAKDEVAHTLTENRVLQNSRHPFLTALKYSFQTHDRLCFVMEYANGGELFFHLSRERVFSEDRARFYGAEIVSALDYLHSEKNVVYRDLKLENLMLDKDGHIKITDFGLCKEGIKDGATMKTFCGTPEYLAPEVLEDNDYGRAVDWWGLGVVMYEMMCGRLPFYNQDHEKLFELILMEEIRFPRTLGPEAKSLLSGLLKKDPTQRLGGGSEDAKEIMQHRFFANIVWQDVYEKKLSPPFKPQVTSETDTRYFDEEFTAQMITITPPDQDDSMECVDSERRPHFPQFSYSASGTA
Procedure, shortened: (§6)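 Infected RAW264.7 cells were treated for 8 h and then lysed in M-PER on ice. Lysates (25 μg/lane) were run on SDS gels and transferred to nitrocellulose. Membranes were blocked with 3% skim milk in TBS, incubated with primary antibody for 12 h at 4°C and then HRP secondary, and detected by enhanced chemiluminescence.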

RAW264.7 [8] = test: Induction of autophagy in mouse RAW264.7 cells assessed as increase of LC3 punctum formation at 1 uM by immunofluorescence microscopic analysis; format: functional, cell-based; procedure, shortened: as §5
Salmonella typhimurium [9] = test: Antimicrobial activity against Salmonella enterica serovar Typhimurium ATCC 14028 infected in human TPA-differentiated THP1 cells; format: functional, organism-based; conditions: Salmonella enterica subsp. enterica serovar Typhimurium, THP-1; procedure, shortened: as §2
Salmonella typhimurium [10] = test: Antimicrobial activity against Salmonella enterica serovar Typhimurium ATCC 14028 infected in mouse RAW264.7 cells assessed as inhibition of intracellular bacterial growth after 8 hrs; format: functional, organism-based, Salmonella enterica subsp. enterica serovar Typhimurium; conditions: ATCC 14028, RAW264.7, 8 h; procedure, shortened: as §4
Salmonella typhimurium [11] = test: Antimicrobial activity against Salmonella enterica serovar Typhimurium ATCC 14028 infected in mouse RAW264.7 cells transfected with shRNA assessed as reduction of Beclin-1 expression at 1 uM after 2 hrs by immunoblotting relative to control; format: functional, Salmonella enterica subsp. enterica serovar Typhimurium; design: scale not given: the % may be the effect or the level left; procedure, shortened: as §1
Salmonella typhimurium [12] = test: Antimicrobial activity against Salmonella enterica serovar Typhimurium ATCC 14028 at 1 to 5 uM after 480 mins; format: functional, organism-based; conditions: Salmonella enterica subsp. enterica serovar Typhimurium
[13] = target: RAC-alpha serine/threonine-protein kinase (Mus musculus) (UniProt P31750); test: Inhibition of Akt phosphorylation in mouse RAW264.7 cells infected with Salmonella enterica serovar Typhimurium ATCC 14028 assessed as decrease of p-308Thr-Akt level after 8 hrs by Western blotting; format: cell-based; procedure, shortened: as §6
RAW264.7 [14] = test: Cytotoxicity against Salmonella enterica serovar Typhimurium ATCC 14028 infected in mouse RAW264.7 cells assessed as cell viability at 1 uM after 24 hrs by MTT assay; format: cell-based; conditions: raw264.7, 24 h
Salmonella typhimurium [15] = test: Antimicrobial activity against Salmonella enterica serovar Typhimurium ATCC 14028 infected in mouse RAW264.7 cells assessed as reduction of bacterial count at 1 uM pretreated 30 mins before infection measured after 1 hr; format: functional, organism-based; conditions: Salmonella enterica subsp. enterica serovar Typhimurium
Procedure, shortened: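 Bacteria were pre-exposed to vehicle (DMSO) or 1 μM drug in culture medium for 30 min. They were then used to infect RAW264.7 cells at MOI 25 for 30 min, followed by 100 μg/ml gentamicin for 1 h and PBS washes. Intracellular bacteria were counted as CFU 1 h later after Triton X-100 lysis.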

Salmonella typhimurium [16] = test: Antimicrobial activity against Salmonella enterica serovar Typhimurium ATCC 14028 infected in mouse RAW264.7 cells assessed as inhibition of intracellular bacterial growth at 1 uM after 8 to 24 hrs in presence of gentamicin; format: functional, organism-based; conditions: Salmonella enterica subsp. enterica serovar Typhimurium; procedure, shortened: as §2
Salmonella typhimurium [17] = test: Antimicrobial activity against Salmonella enterica serovar Typhimurium ATCC 14028 infected in mouse RAW264.7 cells assessed as inhibition of intracellular bacterial growth at 1 uM after 4 hrs; format: functional, organism-based, Salmonella enterica subsp. enterica serovar Typhimurium; procedure, shortened: as §4
Salmonella typhimurium [18] = test: Antimicrobial activity against Salmonella enterica serovar Typhimurium ATCC 14028 infected in BALB/c mouse assessed as reduction of liver bacterial load at 5 mg/kg, administered intragastrically after 24 hrs of post infection qd for 4 days measured on day 5 relative to control; format: functional, Salmonella enterica subsp. enterica serovar Typhimurium; design: scale not given: the % may be the effect or the level left; conditions: route intragastric; procedure, shortened: as §3
Salmonella typhimurium [19] = test: Antimicrobial activity against Salmonella enterica serovar Typhimurium ATCC 14028 infected in mouse RAW264.7 cells assessed as inhibition of intracellular bacterial growth at 1 uM after 4 hrs in presence of vacuolar ATPase inhibitor bafilomycin A1; format: functional, organism-based; conditions: Salmonella enterica subsp. enterica serovar Typhimurium; procedure, shortened: as §2
Salmonella typhimurium [20] = test: Antimicrobial activity against Salmonella enterica serovar Typhimurium ATCC 14028 infected in BALB/c mouse assessed as reduction of spleen bacterial load at 5 mg/kg, administered intragastrically after 24 hrs of post infection qd for 4 days measured on day 5 relative to control; format: functional, Salmonella enterica subsp. enterica serovar Typhimurium; design: scale not given: the % may be the effect or the level left; conditions: route intragastric; procedure, shortened: as §3
Salmonella typhimurium [21] = test: Antimicrobial activity against Salmonella enterica serovar Typhimurium ATCC 14028 infected in BALB/c mouse assessed as increase of host survival days at 2.5 mg/kg, po administered after 24 hrs of post infection qd relative to control
Salmonella typhimurium [22] = test: Antimicrobial activity against Salmonella enterica serovar Typhimurium ATCC 14028 infected in BALB/c mouse assessed as reduction of liver bacterial load at 2.5 mg/kg, administered intragastrically after 24 hrs of post infection qd for 4 days measured on day 5 relative to control; format: functional, Salmonella enterica subsp. enterica serovar Typhimurium; design: scale not given: the % may be the effect or the level left; conditions: route intragastric; procedure, shortened: as §3
Salmonella typhimurium [23] = test: Antimicrobial activity against Salmonella enterica serovar Typhimurium ATCC 14028 infected in mouse J774.1 cells; format: functional, organism-based; conditions: Salmonella enterica subsp. enterica serovar Typhimurium; procedure, shortened: as §2
[24] = target: RAC-alpha serine/threonine-protein kinase (Mus musculus) (UniProt P31750); test: Inhibition of Akt phosphorylation in mouse RAW264.7 cells infected with Salmonella enterica serovar Typhimurium ATCC 14028 assessed as decrease of p-473Ser-Akt level after 8 hrs by Western blotting; format: cell-based; procedure, shortened: as §6
Salmonella typhimurium [25] = test: Antimicrobial activity against Salmonella enterica serovar Typhimurium ATCC 14028 infected in mouse RAW264.7 cells transfected with HA-tagged CA-Akt1 assessed as inhibition of intracellular bacterial survival at 1 uM after 2 hrs; format: functional, organism-based; conditions: Salmonella enterica subsp. enterica serovar Typhimurium; procedure, shortened: as §2
Salmonella typhimurium [26] = test: Antimicrobial activity against Salmonella enterica serovar Typhimurium ATCC 14028 infected in mouse RAW264.7 cells assessed as reduction in bacterial load at 1 uM after 8 hrs by immunofluorescent staining; format: functional, Salmonella enterica subsp. enterica serovar Typhimurium; design: scale not given: the % may be the effect or the level left; procedure, shortened: as §5
Salmonella typhimurium [27] = test: Antimicrobial activity against Salmonella enterica serovar Typhimurium ATCC 14028 infected in mouse RAW264.7 cells assessed as colocalization of organism with autophagosomes at 1 uM after 1 hr by immunofluorescence microscopic analysis relative to control; format: functional, Salmonella enterica subsp. enterica serovar Typhimurium; procedure, shortened: as §5
RAW264.7 [28] = test: Cytotoxicity against mouse RAW264.7 cells assessed as cell viability after 24 hrs by MTT assay; format: cell-based; conditions: RAW264.7, 24 h
Salmonella typhimurium [29] = test: Antimicrobial activity against Salmonella enterica serovar Typhimurium ATCC 14028 infected in mouse RAW264.7 cells assessed as reduction of bacterial survival at 1 uM after 2 hrs relative to control; format: functional, Salmonella enterica subsp. enterica serovar Typhimurium; procedure, shortened: as §4

NCC(=O)Nc1ccc(-n2nc(C(F)(F)F)cc2-c2ccc3c(ccc4ccccc43)c2)cc1 [AR-12]
Activity (Salmonella typhimurium [1]): 43%
Activity (Salmonella typhimurium [2]): inactive
Activity (RAW264.7 [3]): Non-toxic
Activity (Salmonella typhimurium [4]): 98%
Activity (Salmonella typhimurium [5]): 90%
Activity (RAW264.7 [6]): Active
inhibition [7]: Active
Activity (RAW264.7 [8]): Active
Activity (Salmonella typhimurium [9]): Active
IC50 (Salmonella typhimurium [10]): 200 nM
Activity (Salmonella typhimurium [11]): 83%
Activity (Salmonella typhimurium [12]): inactive
inhibition [13]: Dose-dependent effect
Activity (RAW264.7 [14]): Non-toxic
Activity (Salmonella typhimurium [15]): inactive
Activity (Salmonella typhimurium [16]): Active
Activity (Salmonella typhimurium [17]): Active
Activity (Salmonella typhimurium [18]): 96%
Activity (Salmonella typhimurium [19]): Active
Activity (Salmonella typhimurium [20]): 90%
Survival (Salmonella typhimurium [21]): 8.1 days
Activity (Salmonella typhimurium [22]): 99%
Activity (Salmonella typhimurium [23]): Active
inhibition [24]: Dose-dependent effect
Activity (Salmonella typhimurium [25]): Active
Activity (Salmonella typhimurium [26]): 82%
Activity (Salmonella typhimurium [27]): 21.2%
IC50 (RAW264.7 [28]): > 10000 nM
Activity (Salmonella typhimurium [29]): 25%
